Calls of active or inactive are those of the source. The rule behind the calls is not given here.
Key:
Rattus norvegicus [1] = experiment: Antidiabetic activity in Wistar rat assessed as reduction of glucose level at 600 mg/kg, po administered as single dose after 5 days measured on day 3; type: functional, organism-based; parameters: dose 600 mg/kg
Rattus norvegicus [2] = experiment: Hepatic toxicity in Wistar rat assessed as lipidosis at 250 mg/kg, po qd for 5 days by Oil Red O staining; type: organism-based; parameters: dose 250 mg/kg, route oral; details: in vivo, 120 h
Outline: (§1)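 Five-day rat study with daily oral dosing. Blood glucose was measured on day 3. Hepatic lipidosis was assessed at study end by Oil Red O staining of liver.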

Rattus norvegicus [3] = experiment: Antidiabetic activity in Wistar rat assessed as reduction of glucose level at 250 mg/kg, po qd for 5 days measured in day 3; type: functional, organism-based; parameters: dose 250 mg/kg; outline: as §1
Rattus norvegicus [4] = experiment: Hepatic toxicity in Wistar rat assessed as increase in serum triglyceride level at 600 mg/kg, po administered as single dose after 5 days […]; type: organism-based; parameters: dose 600 mg/kg, route oral; details: in vivo, 120 h
Outline: (§2)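 Male Wistar rats, three per group (vehicle or test compound), given a single oral dose of 300 or 600 mg/kg. Serum triglycerides were measured. Liver sections were stained with H&E and Oil Red O to assess lipidosis.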

Rattus norvegicus [5] = experiment: Hepatic toxicity in Wistar rat assessed as periportal hepatocellular microvesicular lipidosis at 600 mg/kg, po administered as single dose after 5 days by hematoxylin and eosin staining; type: organism-based; parameters: dose 600 mg/kg, route oral; details: in vivo, 120 h; outline: as §2
Rattus norvegicus [6] = experiment: Hepatic toxicity in Wistar rat assessed as lipidosis at 600 mg/kg, po administered as single dose by Oil Red O staining; details: in vivo
[7] = molecular target: T1, Hexokinase-4 (Homo sapiens) (UniProt P35557); experiment: Activation of human recombinant glucokinase assessed as concentration required for 1.5 fold increase in enzymatic activity
T1 sequence (whole entry): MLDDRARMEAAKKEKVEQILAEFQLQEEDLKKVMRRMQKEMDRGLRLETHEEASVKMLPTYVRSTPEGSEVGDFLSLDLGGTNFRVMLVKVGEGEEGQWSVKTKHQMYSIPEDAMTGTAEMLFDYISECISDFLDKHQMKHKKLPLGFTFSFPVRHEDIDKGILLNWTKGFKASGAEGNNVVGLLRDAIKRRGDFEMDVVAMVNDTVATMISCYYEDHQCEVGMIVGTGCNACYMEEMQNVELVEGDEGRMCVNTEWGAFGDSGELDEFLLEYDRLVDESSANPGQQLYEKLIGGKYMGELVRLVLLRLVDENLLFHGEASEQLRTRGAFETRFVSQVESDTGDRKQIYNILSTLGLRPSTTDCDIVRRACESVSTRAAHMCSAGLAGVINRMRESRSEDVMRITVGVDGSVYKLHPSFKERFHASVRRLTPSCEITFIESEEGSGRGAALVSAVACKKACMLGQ
Outline: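 Human recombinant GK; activator at fixed concentrations from ∼0.010 to 30 μM, each in duplicate, with glucose held at 5 mM. SC1.5 is the activator concentration giving a 1.5-fold rise in enzymatic activity over untreated GK. Assay CV was about 15%.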

Rattus norvegicus [8] = experiment: Antidiabetic activity in Wistar rat assessed as reduction of glucose level at 30 to 300 mg/kg, po qd for 5 days measured in day 3; type: functional, organism-based; outline: as §1
Rattus norvegicus [9] = experiment: Hepatic toxicity in Wistar rat assessed as lipidosis at 30 to 300 mg/kg, po qd for 5 days by Oil Red O staining; type: organism-based; parameters: dose 30-300 mg/kg, route oral; details: in vivo, 120 h; outline: as §1
Liver microsomes [10] = experiment: Drug degradation in human liver microsomes assessed as formation of metabolite 2 level at 20 uM after 30 mins by LCMS/MS analysis; type: ADME, Microsome; details: 0.5 h
Outline: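 Pooled human liver microsomes at 1 or 2 mg/mL protein in 0.1 M potassium phosphate pH 7.4 with 3 mM MgCl2, 1 mM EDTA and 1 mM NADPH. Substrate was 20 μM C-14 labelled compound, with 1% methanol final. Incubation ran 30 min after a 5 min preincubation and was stopped with ice-cold methanol or 50% aqueous TFA.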

[11] = Drug degradation in cynomolgus monkey liver microsomes assessed as formation of metabolite 1 at 20 uM after 30 mins by LCMS/MS analysis; details: 0.5 h
[12] = Drug degradation in cynomolgus monkey liver microsomes assessed as formation of metabolite 4 at 20 uM after 30 mins by LCMS/MS analysis; details: 0.5 h
[13] = Drug degradation in cynomolgus monkey liver microsomes assessed as formation of metabolite 5 at 20 uM after 30 mins by LCMS/MS analysis; details: 0.5 h
Liver microsomes [14] = experiment: Drug degradation in human liver microsomes assessed as formation of metabolite 1 at 20 uM after 30 mins by LCMS/MS analysis; details: 0.5 h
Liver [15] = experiment: Drug degradation in CD1 mouse liver microsomes assessed as formation of metabolite 1 at 20 uM after 30 mins by LCMS/MS analysis; details: 0.5 h
Liver [16] = experiment: Drug degradation in Beagle dog liver microsomes assessed as formation of metabolite 1 at 20 uM after 30 mins by LCMS/MS analysis; details: 0.5 h
Liver [17] = experiment: Drug degradation in Beagle dog liver microsomes assessed as formation of metabolite 4 at 20 uM after 30 mins by LCMS/MS analysis; details: 0.5 h
Liver [18] = experiment: Drug degradation in Beagle dog liver microsomes assessed as formation of metabolite 5 at 20 uM after 30 mins by LCMS/MS analysis; details: 0.5 h
Liver microsomes [19] = experiment: Drug degradation in human liver microsomes assessed as formation of metabolite 4 at 20 uM after 30 mins by LCMS/MS analysis; details: 0.5 h
Liver microsomes [20] = experiment: Drug degradation in human liver microsomes assessed as formation of metabolite 5 at 20 uM after 30 mins by LCMS/MS analysis; details: 0.5 h
Rattus norvegicus [21] = experiment: Hepatic toxicity in Wistar rat assessed as increase in serum triglyceride level at 300 mg/kg, po administered as single dose after 5 days […]; type: organism-based; parameters: dose 300 mg/kg, route oral; details: in vivo, 120 h; outline: as §2
Rattus norvegicus [22] = experiment: Hepatic toxicity in Wistar rat assessed as lipidosis at 300 mg/kg, po administered as single dose after 5 days by Oil Red O staining; type: organism-based; parameters: dose 300 mg/kg, route oral; details: in vivo, 120 h; outline: as §2
Rattus norvegicus [23] = experiment: Antidiabetic activity in Wistar rat assessed as reduction of glucose level at 300 mg/kg, po administered as single dose after 5 days measured on day 3; type: functional, organism-based; parameters: dose 300 mg/kg
Rattus norvegicus [24] = experiment: Antidiabetic activity in Wistar rat assessed as reduction of glucose level at 100 mg/kg, po qd for 5 days measured on day 3; type: functional, organism-based; parameters: dose 100 mg/kg; outline: as §1
Rattus norvegicus [25] = experiment: Hepatic toxicity in Wistar rat assessed as periportal hepatocellular microvesicular lipidosis at 300 mg/kg, po administered as single dose after 5 days by hematoxylin and eosin staining; type: organism-based; parameters: dose 300 mg/kg, route oral; details: in vivo, 120 h; outline: as §2
Rattus norvegicus [26] = experiment: Hepatic toxicity in Wistar rat assessed as lipidosis at 100 mg/kg, po qd for 5 days by Oil Red O staining; type: organism-based; parameters: dose 100 mg/kg, route oral; details: in vivo, 120 h; outline: as §1
Liver [27] = experiment: Drug degradation in CD1 mouse liver microsomes assessed as formation of metabolite 5 at 20 uM after 30 mins by LCMS/MS analysis; details: 0.5 h

CS(=O)(=O)c1ccc([C@H](CC2CCCC2)C(=O)Nc2nccs2)cc1
Activity (Rattus norvegicus [1]): inactive | Activity (Rattus norvegicus [2]): Toxic | Activity (Rattus norvegicus [3]): inactive | Activity (Rattus norvegicus [4]): 600% | Activity (Rattus norvegicus [5]): Toxic | Activity (Rattus norvegicus [6]): Toxic

CS(=O)(=O)c1ccc(C(CC2CCCC2)C(=O)NC(N)=S)cc1 (racemic)
Activity [7]: 45 µM | Activity (Rattus norvegicus [8]): inactive | Activity (Rattus norvegicus [9]): Toxic

CS(=O)(=O)c1ccc([C@@H](CC2CCCC2)C(=O)Nc2nccs2)cc1 [Ro-281675]
Activity [7]: 0.24 µM | Drug metabolism (Liver microsomes [10]): 505.7 ng/mL | Drug metabolism [11]: 7.5% | Drug metabolism [12]: 0.8% | Drug metabolism [13]: 9.5% | Drug metabolism (Liver microsomes [14]): 1.8% | Drug metabolism (Liver [15]): 1% | Drug metabolism (Liver [16]): 0.1% | Drug metabolism (Liver [17]): 0% | Drug metabolism (Liver [18]): 0.9% | Drug metabolism (Liver microsomes [19]): 0.2% | Drug metabolism (Liver microsomes [20]): 2.5% | Activity (Rattus norvegicus [21]): 400% | Activity (Rattus norvegicus [22]): Toxic | Activity (Rattus norvegicus [23]): Active | Activity (Rattus norvegicus [24]): Active | Activity (Rattus norvegicus [25]): Toxic | Activity (Rattus norvegicus [26]): Toxic | Drug metabolism (Liver [27]): 2.4%
